# The source made the active and inactive calls. The calls are words filed in the database; no cut-off is given here.
# Columns and labels:
# [1] = system: K562; assay: Induction of apoptosis in human K562 cells assessed as necrotic cells at 30 nM after 12 hrs by Annexin V-FITC/propidium iodide staining-based flow cytometric analysis (reference value: 0.1%); assay type: functional
# [2] = system: K562; assay: Induction of apoptosis in human K562 cells assessed as viable cells at 300 nM after 48 hrs by Annexin V-FITC/propidium iodide staining-based flow cytometric analysis (reference value: 95.6%); assay type: functional; conditions: K562, 48 h, read-out: Activity
# [3] = system: K562; assay: Induction of apoptosis in human K562 cells assessed as necrotic cells at 30 nM after 6 hrs by Annexin V-FITC/propidium iodide staining-based flow cytometric analysis (reference value: 0.1%); assay type: functional
# [4] = system: K562; assay: Induction of apoptosis in human K562 cells assessed as late apoptotic cells at 300 nM after 24 hrs by Annexin V-FITC/propidium iodide staining-based flow cytometric analysis (reference value: 2.1%); assay type: functional
# [5] = system: K562; assay: Induction of apoptosis in human K562 cells assessed as late apoptotic cells at 300 nM after 48 hrs by Annexin V-FITC/propidium iodide staining-based flow cytometric analysis (reference value: 2.1%); assay type: functional
# [6] = system: K562; assay: Induction of apoptosis in human K562 cells assessed as viable cells at 300 nM after 6 hrs by Annexin V-FITC/propidium iodide staining-based flow cytometric analysis (reference value: 95.6%); assay type: functional; conditions: K562, 6 h, read-out: Activity
# [7] = system: HUVEC; assay: Cytotoxicity against HUVEC after 48 hrs by MTT assay; assay type: cell-based; conditions: Homo sapiens
# [8] = system: K562; assay: Induction of apoptosis in human K562 cells assessed as early apoptotic cells at 30 nM after 48 hrs by Annexin V-FITC/propidium iodide staining-based flow cytometric analysis (reference value: 1.9%); assay type: functional
# [9] = system: K562; assay: Induction of apoptosis in human K562 cells assessed as viable cells at 30 nM after 24 hrs by Annexin V-FITC/propidium iodide staining-based flow cytometric analysis (reference value: 95.8%); assay type: functional; conditions: K562, 24 h, read-out: Activity
# [10] = system: HepG2; assay: Anti-migratory activity against human HepG2 cells at 10 nM after 48 hrs by wound-healing assay relative to control; assay type: functional
# Summary of the method: (§1)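 HepG2 cells seeded at 2 × 10^5 cells/well in DMEM and grown 24 h. Monolayer scratched with a 10 μl pipette tip, then PBS-washed three times. Treated with DMSO or compound (10, 30, 100 nM) at 37 °C, 5% CO2, imaged by microscopy at 0–48 h. Migration distance measured; inhibition ratio calculated against DMSO control.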
# [11] = system: K562; assay: Induction of apoptosis in human K562 cells assessed as viable cells at 30 nM after 6 hrs by Annexin V-FITC/propidium iodide staining-based flow cytometric analysis (reference value: 95.8%); assay type: functional; conditions: K562, 6 h, read-out: Activity
# [12] = system: K562; assay: Induction of apoptosis in human K562 cells assessed as late apoptotic cells at 300 nM after 6 hrs by Annexin V-FITC/propidium iodide staining-based flow cytometric analysis (reference value: 2.1%); assay type: functional
# [13] = system: K562; assay: Induction of morphological changes in human K562 cells assessed as elongation of cells at 30 nM after 6 hrs; assay type: functional, cell-based
# Summary of the method: (§2)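 K562 cells kept in RPMI-1640 with 10% FBS, 2.05 mM glutamine and penicillin/streptomycin at 37 °C, 5% CO2. Exposed to 30 nM drug alongside DMSO-treated controls. Cell morphology examined by microscopy.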
# [14] = system: K562; assay: Induction of apoptosis in human K562 cells assessed as viable cells at 300 nM after 24 hrs by Annexin V-FITC/propidium iodide staining-based flow cytometric analysis (reference value: 95.6%); assay type: functional; conditions: K562, 24 h, read-out: Activity
# [15] = system: K562; assay: Induction of apoptosis in human K562 cells assessed as late apoptotic cells at 30 nM after 6 hrs by Annexin V-FITC/propidium iodide staining-based flow cytometric analysis (reference value: 2.2%); assay type: functional
# [16] = system: K562; assay: Induction of apoptosis in human K562 cells assessed as early apoptotic cells at 300 nM after 6 hrs by Annexin V-FITC/propidium iodide staining-based flow cytometric analysis (reference value: 2.2%); assay type: functional
# [17] = system: K562; assay: Induction of morphological changes in human K562 cells assessed as cell shrinkage at 30 nM after 24 hrs; assay type: functional, cell-based; summary of the method: as §2
# [18] = system: K562; assay: Induction of apoptosis in human K562 cells assessed as late apoptotic cells at 30 nM after 48 hrs by Annexin V-FITC/propidium iodide staining-based flow cytometric analysis (reference value: 2.2%); assay type: functional
# [19] = system: K562; assay: Induction of morphological changes in human K562 cells assessed as cell blebbing at 30 nM after 24 hrs; assay type: functional, cell-based; summary of the method: as §2
# [20] = system: HepG2; assay: Antiproliferative activity against human HepG2 cells after 48 hrs by MTT assay; assay type: functional, cell-based; conditions: HepG2, 48 h
# [21] = system: K562; assay: Induction of apoptosis in human K562 cells assessed as late apoptotic cells at 30 nM after 12 hrs by Annexin V-FITC/propidium iodide staining-based flow cytometric analysis (reference value: 2.2%); assay type: functional
# [22] = system: K562; assay: Induction of apoptosis in human K562 cells assessed as necrotic cells at 30 nM after 48 hrs by Annexin V-FITC/propidium iodide staining-based flow cytometric analysis (reference value: 0.1%); assay type: functional
# [23] = system: K562; assay: Induction of apoptosis in human K562 cells assessed as viable cells at 300 nM after 12 hrs by Annexin V-FITC/propidium iodide staining-based flow cytometric analysis (reference value: 95.6%); assay type: functional; conditions: K562, 12 h, read-out: Activity
# [24] = system: K562; assay: Induction of apoptosis in human K562 cells assessed as necrotic cells at 300 nM after 12 hrs by Annexin V-FITC/propidium iodide staining-based flow cytometric analysis (reference value: 0%); assay type: functional
# [25] = system: K562; assay: Induction of apoptosis in human K562 cells assessed as necrotic cells at 300 nM after 48 hrs by Annexin V-FITC/propidium iodide staining-based flow cytometric analysis (reference value: 0%); assay type: functional
# [26] = system: K562; assay: Induction of apoptosis in human K562 cells assessed as early apoptotic cells at 300 nM after 12 hrs by Annexin V-FITC/propidium iodide staining-based flow cytometric analysis (reference value: 2.2%); assay type: functional
# [27] = system: K562; assay: Induction of apoptosis in human K562 cells assessed as necrotic cells at 300 nM after 24 hrs by Annexin V-FITC/propidium iodide staining-based flow cytometric analysis (reference value: 0%); assay type: functional
# [28] = system: HUVEC; assay: Antiangiogenic activity against HUVEC assessed as inhibition of tube formation after 12 hrs by microscopic analysis; assay type: functional, cell-based; conditions: Homo sapiens
# Summary of the method: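 Matrigel (13.9 mg/mL) polymerized 30 min at 37 °C. HUVECs (1 × 10^5 cells/well) in Ham's F-12 + 10% FBS plated on the gel; after 40 min, DMSO or compound (10, 30, 100 nM) added. Incubated 12 h at 37 °C, 5% CO2; capillary-like tube formation photographed by microscopy.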
# [29] = system: K562; assay: Induction of apoptosis in human K562 cells assessed as necrotic cells at 300 nM after 6 hrs by Annexin V-FITC/propidium iodide staining-based flow cytometric analysis (reference value: 0%); assay type: functional
# [30] = system: K562; assay: Induction of apoptosis in human K562 cells assessed as early apoptotic cells at 300 nM after 24 hrs by Annexin V-FITC/propidium iodide staining-based flow cytometric analysis (reference value: 2.2%); assay type: functional
# [31] = system: HepG2; assay: Anti-migratory activity against human HepG2 cells at 30 nM after 48 hrs by wound-healing assay relative to control; assay type: functional; summary of the method: as §1
smiles,measurement,setting,value
COc1ccc(CN2C(=O)C(=O)c3cc(-c4ccc(OC)cc4)ccc32)cc1,Activity,[1],0%
same,viability at 0.3 µM,[2],4.7%
same,Activity,[3],0.1%
same,Activity,[4],4.7%
same,Activity,[5],10%
same,viability at 0.3 µM,[6],93.6%
same,IC50,[7],920 nM
same,Activity,[8],22.3%
same,viability at 0.03 µM,[9],88.5%
same,Activity,[10],11.9%
same,viability at 0.03 µM,[11],94.4%
same,Activity,[12],3.8%
same,Activity,[13],Active
same,viability at 0.3 µM,[14],82.6%
same,Activity,[15],3.3%
same,Activity,[16],2.4%
same,Activity,[17],Active
same,Activity,[18],21.1%
same,Activity,[19],Active
same,IC50,[20],50 nM
same,Activity,[21],4%
same,Activity,[22],1%
same,viability at 0.3 µM,[23],88.1%
same,Activity,[24],0.4%
same,Activity,[25],0%
same,Activity,[26],5.7%
same,Activity,[27],0.2%
same,Activity,[28],Dose-dependent effect
same,Activity,[29],0.2%
same,Activity,[30],12.4%
same,Activity,[31],26.9%

# — ChEMBL document CHEMBL4270578, “Synthesis and cytotoxic studies of novel 5-phenylisatin derivatives and their anti-migration and anti-angiogenic evaluation” (Eur J Med Chem, 2018)
